Data: ChEMBL document CHEMBL1138555, “N-acylated and N,N'-diacylated imidazolidine-2-thione derivatives and N,N'-diacylated tetrahydropyrimidine-2(1H)-thione analogues: synthesis and antiproliferative activity” (Eur J Med Chem, 2009)

Experiments:
[1] = system: MT4; experiment: Antiproliferative activity against human MT4 cells assessed as reduction of growth by MTT assay; assay type: functional, cell-based
In short: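 MT-4 lymphoblastoid T cells (ATCC) in RPMI 1640 with 10% FCS, penicillin/streptomycin, checked for mycoplasma. 1 × 10⁴ mock-infected cells per well with serial dilutions from a 100 mM DMSO stock. Incubated 4 days at 37 °C, viable cells counted by MTT. IC50 versus untreated controls by linear regression. Mean of three separate experiments.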

[2] = system: HL-60(TB); experiment: Growth inhibition of human HL-60(TB) cells after 48 hrs by sulforhodamine B assay; assay type: functional; conditions: HL-60, 48 h
In short: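 NCI 60-cell-line screen protocol: cells exposed to compound at five 10-fold dilutions from 10^-4 to 10^-8 M for the last 48 h of a 72 h incubation. Sulforhodamine B protein assay estimated viability/growth. GI50 (50% growth inhibition) derived; where not reached or exceeded, reported as greater or less than the highest or lowest concentration tested.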

[3] = system: K562; experiment: Growth inhibition of human K562 cells after 48 hrs by sulforhodamine B assay; assay type: functional; conditions: K562, 48 h
In short: (§1)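 NCI screen panel. Five 10-fold concentrations from 10^-4 to 10^-8 M. Exposure for the last 48 h of a 72 h incubation. Growth estimated by sulforhodamine B protein assay. GI50 is the concentration giving 50% growth inhibition. Where that level was not reached or was exceeded, the value is given as above or below the highest or lowest concentration tested.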

[4] = system: MOLT-4; experiment: Growth inhibition of human MOLT4 cells after 48 hrs by sulforhodamine B assay; assay type: functional; conditions: MOLT-4, 48 h; in short: as §1
[5] = Growth inhibition of human […] cells after 48 hrs by sulforhodamine B assay; assay type: functional; in short: as §1
[6] = system: SR; experiment: Growth inhibition of human SR cells after 48 hrs by sulforhodamine B assay; assay type: functional
In short: (§2)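 NCI in vitro panel screen. Compounds tested at five 10-fold dilutions, 10^-4 to 10^-8 M. Cells in 96-well plates were exposed for the last 48 h of a 72 h incubation. Viability/growth was read by sulforhodamine B protein assay. GI50 is the concentration giving 50% growth inhibition. Values beyond the tested range are reported as greater or less than the maximum or minimum concentration.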

[7] = system: A549; experiment: Growth inhibition of human A549 cells after 48 hrs by sulforhodamine B assay; assay type: functional; conditions: A549, 48 h; in short: as §1
[8] = system: EKVX; experiment: Growth inhibition of human EKVX cells after 48 hrs by sulforhodamine B assay; assay type: functional; in short: as §1
[9] = system: HOP-92; experiment: Growth inhibition of human HOP92 cells after 48 hrs by sulforhodamine B assay; assay type: functional; conditions: HOP-92, 48 h; in short: as §1
[10] = system: NCI-H23; experiment: Growth inhibition of human NCI-H23 cells after 48 hrs by sulforhodamine B assay; assay type: functional; conditions: NCI-H23, 48 h; in short: as §1
[11] = system: NCI-H322M; experiment: Growth inhibition of human NCI-H322M cells after 48 hrs by sulforhodamine B assay; assay type: functional; in short: as §1
[12] = system: NCI-H460; experiment: Growth inhibition of human NCI-H460 cells after 48 hrs by sulforhodamine B assay; assay type: functional; conditions: NCI-H460, 48 h; in short: as §1
[13] = system: NCI-H522; experiment: Growth inhibition of human NCI-H522 cells after 48 hrs by sulforhodamine B assay; assay type: functional; conditions: NCI-H522, 48 h; in short: as §1
[14] = system: HCT-116; experiment: Growth inhibition of human HCT116 cells after 48 hrs by sulforhodamine B assay; assay type: functional; conditions: HCT-116, 48 h; in short: as §1
[15] = system: HCT-15; experiment: Growth inhibition of human HCT15 cells after 48 hrs by sulforhodamine B assay; assay type: functional; conditions: HCT-15, 48 h; in short: as §1
[16] = system: HT-29; experiment: Growth inhibition of human HT-29 cells after 48 hrs by sulforhodamine B assay; assay type: functional; conditions: HT-29, 48 h; in short: as §1
[17] = system: KM12; experiment: Growth inhibition of human KM12 cells after 48 hrs by sulforhodamine B assay; assay type: functional; conditions: KM12, 48 h; in short: as §1
[18] = system: SW-620; experiment: Growth inhibition of human SW620 cells after 48 hrs by sulforhodamine B assay; assay type: functional; conditions: SW-620, 48 h; in short: as §2
[19] = system: SF-268; experiment: Growth inhibition of human SF268 cells after 48 hrs by sulforhodamine B assay; assay type: functional; conditions: SF-268, 48 h; in short: as §1
[20] = system: SF-295; experiment: Growth inhibition of human SF295 cells after 48 hrs by sulforhodamine B assay; assay type: functional; conditions: SF-295, 48 h; in short: as §1
[21] = system: U-251; experiment: Growth inhibition of human U251 cells after 48 hrs by sulforhodamine B assay; assay type: functional; conditions: U-251, 48 h; in short: as §2
[22] = system: Malme-3M; experiment: Growth inhibition of human MALME-3M cells after 48 hrs by sulforhodamine B assay; assay type: functional; in short: as §1
[23] = system: M14; experiment: Growth inhibition of human M14 cells after 48 hrs by sulforhodamine B assay; assay type: functional; conditions: M14, 48 h; in short: as §1
[24] = system: SK-MEL-2; experiment: Growth inhibition of human SK-MEL-2 cells after 48 hrs by sulforhodamine B assay; assay type: functional; conditions: SK-MEL-2, 48 h; in short: as §1
[25] = system: SK-MEL-28; experiment: Growth inhibition of human SK-MEL-28 cells after 48 hrs by sulforhodamine B assay; assay type: functional; conditions: SK-MEL-28, 48 h; in short: as §1
[26] = system: SK-MEL-5; experiment: Growth inhibition of human SK-MEL-5 cells after 48 hrs by sulforhodamine B assay; assay type: functional; conditions: SK-MEL-5, 48 h; in short: as §1
[27] = system: UACC-257; experiment: Growth inhibition of human UACC257 cells after 48 hrs by sulforhodamine B assay; assay type: functional; conditions: UACC-257, 48 h; in short: as §2
[28] = system: UACC-62; experiment: Growth inhibition of human UACC62 cells after 48 hrs by sulforhodamine B assay; assay type: functional; conditions: UACC-62, 48 h; in short: as §2
[29] = system: IGROV-1; experiment: Growth inhibition of human IGROV1 cells after 48 hrs by sulforhodamine B assay; assay type: functional; conditions: IGROV-1, 48 h; in short: as §1
[30] = system: OVCAR-3; experiment: Growth inhibition of human OVCAR-3 cells after 48 hrs by sulforhodamine B assay; assay type: functional; conditions: OVCAR-3, 48 h; in short: as §1
[31] = system: OVCAR-4; experiment: Growth inhibition of human OVCAR4 cells after 48 hrs by sulforhodamine B assay; assay type: functional; conditions: OVCAR-4, 48 h; in short: as §1
[32] = system: OVCAR-8; experiment: Growth inhibition of human OVCAR8 cells after 48 hrs by sulforhodamine B assay; assay type: functional; conditions: OVCAR-8, 48 h; in short: as §1
[33] = system: SK-OV-3; experiment: Growth inhibition of human SKOV3 cells after 48 hrs by sulforhodamine B assay; assay type: functional; conditions: SK-OV-3, 48 h; in short: as §1
[34] = system: 786-0; experiment: Growth inhibition of human 786-0 cells after 48 hrs by sulforhodamine B assay; assay type: functional; conditions: 786-0, 48 h; in short: as §1
[35] = system: ACHN; experiment: Growth inhibition of human ACHN cells after 48 hrs by sulforhodamine B assay; assay type: functional; in short: as §1
[36] = system: CAKI-1; experiment: Growth inhibition of human Caki1 cells after 48 hrs by sulforhodamine B assay; assay type: functional; conditions: CAKI-1, 48 h; in short: as §1
[37] = system: RXF 393; experiment: Growth inhibition of human RXF393 cells after 48 hrs by sulforhodamine B assay; assay type: functional; conditions: RXF 393, 48 h; in short: as §1
[38] = system: SN12C; experiment: Growth inhibition of human SN12C cells after 48 hrs by sulforhodamine B assay; assay type: functional; in short: as §2
[39] = system: TK-10; experiment: Growth inhibition of human TK10 cells after 48 hrs by sulforhodamine B assay; assay type: functional; conditions: TK-10, 48 h; in short: as §2
[40] = system: UO-31; experiment: Growth inhibition of human UO31 cells after 48 hrs by sulforhodamine B assay; assay type: functional; conditions: UO-31, 48 h; in short: as §2
[41] = system: PC-3; experiment: Growth inhibition of human PC3 cells after 48 hrs by sulforhodamine B assay; assay type: functional; conditions: PC-3, 48 h; in short: as §1
[42] = system: DU-145; experiment: Growth inhibition of human DU145 cells after 48 hrs by sulforhodamine B assay; assay type: functional; conditions: DU-145, 48 h; in short: as §1
[43] = system: MCF7; experiment: Growth inhibition of human MCF7 cells after 48 hrs by sulforhodamine B assay; assay type: functional; conditions: MCF7, 48 h; in short: as §1
[44] = system: MDA-MB-231; experiment: Growth inhibition of human MDA-MB-231 cells after 48 hrs by sulforhodamine B assay; assay type: functional; conditions: MDA-MB-231, 48 h; in short: as §1
[45] = system: MDA-MB-435; experiment: Growth inhibition of human MDA-MB-435 cells after 48 hrs by sulforhodamine B assay; assay type: functional; conditions: MDA-MB-435, 48 h; in short: as §1
[46] = system: BT-549; experiment: Growth inhibition of human BT549 cells after 48 hrs by sulforhodamine B assay; assay type: functional; conditions: BT-549, 48 h; in short: as §1
[47] = system: T47D; experiment: Growth inhibition of human T47D cells after 48 hrs by sulforhodamine B assay; assay type: functional; in short: as §2

Work on `N#CC(C#N)=CN1CCN(C(=O)c2ccccc2)C1=S` yielded an IC50 [1] of 11 µM, a GI50 [2] of 33.5 µM and a GI50 [3] of 79.5 µM. For the same molecule, the GI50 [4] was 39.2 µM, the GI50 [5] was 35.3 µM and the GI50 [6] was 18.8 µM. For the same molecule, the GI50 [7] was 37.1 µM, the GI50 [8] was 3.5 µM and the GI50 [9] was 56.8 µM. It also gave a GI50 [10] of 26.1 µM, a GI50 [11] of 33.4 µM and a GI50 [12] of 20 µM. For the same molecule, the GI50 [13] was 15.9 µM, the GI50 [14] was 34 µM and the GI50 [15] was 36.4 µM. For the same molecule, the GI50 [16] was 42 µM, the GI50 [17] was 32.3 µM and the GI50 [18] was 33.7 µM. The GI50 [19] was 21.3 µM, the GI50 [20] was 46.2 µM and the GI50 [21] was 38.2 µM. The GI50 [22] was 10.2 µM, the GI50 [23] was 37.3 µM and the GI50 [24] was 18.4 µM. The GI50 [25] was 45.5 µM, the GI50 [26] was 23.3 µM and the GI50 [27] was 25.3 µM. The GI50 [28] was 50.4 µM, the GI50 [29] was 28.2 µM and the GI50 [30] was 36.4 µM. It also gave a GI50 [31] of 59.3 µM, a GI50 [32] of 77 µM and a GI50 [33] of 66.7 µM. For the same molecule, the GI50 [34] was 38.9 µM, the GI50 [35] was 18.8 µM and the GI50 [36] was 28.7 µM. For the same molecule, the GI50 [37] was 22.7 µM, the GI50 [38] was 24.6 µM and the GI50 [39] was 23.3 µM. For the same molecule, the GI50 [40] was 20.4 µM, the GI50 [41] was 60 µM and the GI50 [42] was 24.4 µM. The GI50 [43] was 16.7 µM, the GI50 [44] was 36.1 µM and the GI50 [45] was 38.8 µM. It also gave a GI50 [46] of 22.8 µM and a GI50 [47] of 89.2 µM.
